Measurements as given in the EternaBench riboswitch data.

Tested on: MS2 coat protein
Test: apparent Kd, MS2 coat protein; higher = weaker binding; RNA-MaP array; FMN 200 µM where present
Procedure, shortened: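 Designs on Illumina sequencing-chip clusters, transcribed by stalled E. coli RNA polymerase, were exposed to SNAP-549-labelled MS2 coat protein in doubling steps from 0.7 or 1.5 nM up to 3 µM, without and then with constant ligand. The buffer held 100 mM Tris-HCl pH 7.5, 80 mM KCl, 4 mM MgCl2, BSA, DTT, yeast tRNA and Tween-20. Apparent Kd values are medians of filtered per-cluster binding-curve fits to green signal normalised to red-channel RNA signal and control-cluster median Fmax.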

[1] = designed as: OFF switch for flavin mononucleotide, no ligand
[2] = ligand present: flavin mononucleotide, designed as: OFF switch for flavin mononucleotide
[3] = designed as: ON switch for flavin mononucleotide, no ligand
[4] = ligand present: flavin mononucleotide, designed as: ON switch for flavin mononucleotide

CCAUGGCUGUGAGGAUAUGUCUGACAAAGUCAGACAGAAGGUACAUGAGGAUCACCCAUGUGAAGAAAACCACAUUUGCCAUGG
apparent Kd [1]: 6 nM
apparent Kd [2]: 6.44 nM

AGAUCACAUGAGGAUCACCCAUGUCAGGAUAUGAUACUAUGUACUUCGGUACAUAGUAUCAGAAGGGACUUAAA
apparent Kd [1]: 101 nM
apparent Kd [2]: 283 nM

AUUUCGUCAGGAUAUCCUAGUAAUUGUUUCAUAUUUUCAUAGGAGAAGGGACAUGAGGAUCACCCAUGUUUGUC
apparent Kd [1]: 25.5 nM
apparent Kd [2]: 24.5 nM

UGUGCGUAUGUGAGGAUAUGCUGGUCCUUGGAUCAGCAGAAGGCACAUGAGGAUCACCCAUGUGGUGUCGUACG
apparent Kd [1]: 114 nM
apparent Kd [2]: 185 nM

GCCAUCGCAUGAGGAUAUGCUCCGGUUUCCGGAGCAGAAGGCAUGUGAUAACACAUGAGGAUCACCCAUGUAGUUAAGAUGGCA
apparent Kd [3]: 5.51 nM
apparent Kd [4]: 4.62 nM

UUAUACAUUCGAGGAUAUCGGUGAGAAAUCUUUCGAGAAGGCGAUUCAUGAUUUAUUAUCCUGGACAUGAGGAUCACCCAUGUA
apparent Kd [3]: 79.8 nM
apparent Kd [4]: 60.9 nM

GUCAGCUCGUCAGGAUAUACGUCACUGCUUCGGCAGUGUGGUAAGAUCACAUGAGGAUCACCCAUGUAGAAGGGACGAGCUGAU
apparent Kd [1]: 12.3 nM
apparent Kd [2]: 291 nM

AAUAUAGAGCUGGAAUAAAACACAACAUGAGGAUCACCCAUGUAGGAUAUCAGCACGAUAAGUGCUGAGAAGGACAUCCAGCUC
apparent Kd [1]: 14.7 nM
apparent Kd [2]: 14.2 nM

AGUUAUUCAGGAUAUGGUGUGUUAUACAUGAGGAUCACCCAUGUGGGUCCUGGUUAGGCCUCAGAAGGGAAUGUUA
apparent Kd [1]: 703 nM
apparent Kd [2]: 534 nM

UACUACGCAGGAUAUACAUGAGGAUCACCCAUGUGUCUGCGAUAGGCACGUGAUAUCCGUAGAAGGGUGUAGAU
apparent Kd [1]: 30.4 nM
apparent Kd [2]: 79.5 nM

AAGAAACAUGAGGAUCACCCAUGUGAGGAUAUGAUGCGAAUUAUGUAUGUAGUAAGCAUCAGAAGGCACAAAGG
apparent Kd [1]: 127 nM
apparent Kd [2]: 203 nM

UCGCUGCGAGGAUAUACAUGAGGAUCACCCAUGUGCGGGUCCGGGUCUUCGUCCAUUGGUAGAAGGCGCAGUGA
apparent Kd [1]: 45.3 nM
apparent Kd [2]: 554 nM

GUUUUUUGUCAUGUACAUGAGGAACAUGAGGAUCACCCAUGUAGAAGGAAUUUUUUUAAGUUUAGUUAGGAUAUACAUAUAUUG
apparent Kd [1]: 50.6 nM
apparent Kd [2]: 31.9 nM

AGGGAGUUAGGAUAUGCUGCUCGUCACUUGCGUGAUGAGUAGCAGAAGGGACAUGAGGAUCACCCAUGUAAAGA
apparent Kd [1]: 42.1 nM
apparent Kd [2]: 24.7 nM

CUCUUGUAAGGAUAUCACCACACAAAAAAAAAAAAGUGUGGUGAGAAGGUACAUGAGGAUCACCCAUGUACUAA
apparent Kd [1]: 23 nM
apparent Kd [2]: 22.5 nM

AUCAUGAGAGGAUAUACAUGAGGAUCACCCAUGUGGUCAUCUCCACGGGCUCAAUUACGUAGAAGGCUCAUUUG
apparent Kd [1]: 18 nM
apparent Kd [2]: 66.2 nM

GUCAGCUCGUGAGGAUAUACUUCACUGCUUCGGCAGUGUAUUAAGAUCACAUGAGGAUCACCCAUGUAGAAGGCACGAGCUGAU
apparent Kd [1]: 22.8 nM
apparent Kd [2]: 182 nM

CUUUUGUGAGGAUAUCAGUAGUAAAAAAAUAAAAUUACUACUGAGAAGGCACAUGAGGAUCACCCAUGUGCCUC
apparent Kd [1]: 13.9 nM
apparent Kd [2]: 12.9 nM

GGAGCACAUAUUAACAUGAGGAUCACCCAUGUCAAAAGACAUGAGGAUAUGGAUCCGAAAAGGAUCUAGAAGGCAUGGUGCUCC
apparent Kd [3]: 690 nM
apparent Kd [4]: 22.1 nM

CACGCCUAGGAGAAGGGCCCACUAUAGGGUAAAUGCUGUUCUCACAUGAGGAUCACCCAUGUGCGGCAGGAUAUCCACGCGUAA
apparent Kd [1]: 7.28 nM
apparent Kd [2]: 34.6 nM
